What was measured:
Aromatase [1] = target: T1, Aromatase (Homo sapiens, UniProt P11511); experiment: Inhibition of human placental microsome Cytochrome P450 19A1
T1 sequence (P11511 whole entry): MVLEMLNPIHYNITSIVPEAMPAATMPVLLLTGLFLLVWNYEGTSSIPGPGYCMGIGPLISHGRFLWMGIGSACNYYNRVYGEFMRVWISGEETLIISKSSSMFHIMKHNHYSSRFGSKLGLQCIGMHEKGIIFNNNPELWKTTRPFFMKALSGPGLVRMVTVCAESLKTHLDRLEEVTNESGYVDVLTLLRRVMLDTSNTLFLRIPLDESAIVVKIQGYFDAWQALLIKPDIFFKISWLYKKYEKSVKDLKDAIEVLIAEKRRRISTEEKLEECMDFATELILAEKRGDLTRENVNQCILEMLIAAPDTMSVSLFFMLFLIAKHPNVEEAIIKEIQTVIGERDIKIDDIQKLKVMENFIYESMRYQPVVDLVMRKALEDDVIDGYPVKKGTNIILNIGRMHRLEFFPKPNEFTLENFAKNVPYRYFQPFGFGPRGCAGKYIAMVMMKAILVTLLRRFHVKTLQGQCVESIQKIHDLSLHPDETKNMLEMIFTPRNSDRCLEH
How it was run: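 Tritiated-water release assay in 0.1 M phosphate pH 7.4. Lyophilized human placental microsomes (0.25 mg) with 0.25 µM [1β-3H]androstenedione, glucose 6-phosphate 5.3 mM, NADP 0.6 mM, G6PDH, 1.0 mM EDTA. Inhibitors from 10^-5 to 10^-8 M, added in ethanol. 15 min at 37 °C; CHCl3 extraction, then the aqueous phase counted by scintillation.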

Aromatase [2] = target: T1, Aromatase; experiment: Binding affinity for human placental microsome Cytochrome P450 19A1 by nonlinear regression analysis; settings: read-out: Ki app
How it was run: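 Human placental microsomes (0.025-0.03 mg protein) in 1.0 mL 0.1 M phosphate buffer pH 7.4, 37 °C in air, 10 min, initial velocity conditions. [1β-3H]androstenedione diluted with unlabelled androstenedione, 0.005-0.25 µM. Inhibitor at 250, 375 and 500 nM, plus no-inhibitor controls and 0-min blanks. 3H2O release counted; Ki derived by regression analysis; duplicate determinations.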

[3] = Compound was tested for inactivation kinetic values; settings: read-out: Ki app (inact)
How it was run: (§1)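 Inhibitor, various concentrations, preincubated at 37 °C with placental microsomes (0.08-0.1 mg/mL) and NADPH (0.1 mM) in 0.1 M phosphate pH 7.4. Aliquots taken over time, diluted 10-fold in cold buffer, then assayed with 0.25 µM [1β-3H]androstenedione plus NADPH-generating system, 30 min at 37 °C. Half-lives plotted against 1/[I] (Kitz-Wilson); Ki(inact) from X-intercept, T1/2 from Y-intercept; duplicate determinations.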

[4] = The T1/2 value was obtained from the time point at which each half-time reached 50% of its value at zero time; format: ADME; how it was run: as §1
[5] = Selectivity index of Kcat/app Ki(inact)
How it was run: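 Lyophilized human placental microsomes (0.08-0.1 mg/mL protein) were preincubated at 37 °C with varied inhibitor concentrations and 0.1 mM NADPH in 0.1 M phosphate buffer, pH 7.4. Timed aliquots were diluted 10-fold in cold buffer. Residual activity was read as 3H2O release from 0.25 µM [1β-3H]androstenedione with an NADPH-generating system (30 min, 37 °C). Half-life versus 1/[I] (Kitz-Wilson) gave Ki(inact) and kcat. Duplicates.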

[6] = The T1/2 values were obtained from the time point at which each half-time reached 50% of its value at zero time; format: ADME; how it was run: as §1

| Structure (SMILES) | IC50 (Aromatase [1]) [nM] | Ki (Aromatase [2]) [nM] | KI (inactivation) [3] [nM] | T1/2 [4] [min] | Selectivity index [5] | T1/2 [6] [min] |
| --- | --- | --- | --- | --- | --- | --- |
| C#CC[C@H]1CC2C3CCC(=O)C3(C)CCC2C2(C)CCC(=O)C=C12 (some centres undefined) | 176 | 37 |  |  |  |  |
| C#CC[C@@H]1CC2C(CCC3(C)C(=O)CCC23)C2CCC(=O)C=C21 (some centres undefined) | 275 | 47.6 | 19.8 | 8.9 | 65 |  |
| C#CC[C@H]1CC2C(CCC3(C)C(=O)CCC23)C2CCC(=O)C=C21 (some centres undefined) | 187 | 65.8 |  |  |  |  |
| C#CC[C@]12CCC(=O)C=C1CC[C@@H]1[C@@H]2CC[C@]2(C)C(=O)CC[C@@H]12 [PLOMESTANE] | 56.2 | 15.2 | 59.5 |  | 24 | 8.9 |
| C#CC[C@@H]1CC2C3CCC(=O)C3(C)CCC2C2(C)CCC(=O)C=C12 (some centres undefined) | 31 | 10 | 72.4 | 7.6 | 21 |  |

— ChEMBL document CHEMBL1130177, “6 beta-Propynyl-substituted steroids: mechanism-based enzyme-activated irreversible inhibitors of aromatase” (J Med Chem, 1997)
